{"source": "ChEMBL document CHEMBL3098046", "about": "“Fragment-based discovery of 6-azaindazoles as inhibitors of bacterial DNA ligase” (ACS Med Chem Lett, 2013)", "key": {"Pseudomonas aeruginosa [1]": {"tested_on": "Pseudomonas aeruginosa", "assay": "Antibacterial activity against Pseudomonas aeruginosa PAO322 after 18 to 24 hrs by broth microdilution method", "assay_type": "functional"}, "Klebsiella pneumoniae [2]": {"tested_on": "Klebsiella pneumoniae", "assay": "Antibacterial activity against TolC deficient Klebsiella pneumoniae 1161486a after 18 to 24 hrs by broth microdilution method", "assay_type": "functional"}, "Escherichia coli [3]": {"tested_on": "Escherichia coli", "assay": "Antibacterial activity against TolC deficient Escherichia coli 7623 after 18 to 24 hrs by broth microdilution method", "assay_type": "functional"}, "Haemophilus influenzae [4]": {"tested_on": "Haemophilus influenzae", "assay": "Antibacterial activity against AcrB deficient Haemophilus influenzae H128 after 18 to 24 hrs by broth microdilution method", "assay_type": "functional"}, "Acinetobacter baumannii [5]": {"tested_on": "Acinetobacter baumannii", "assay": "Antibacterial activity against Acinetobacter baumannii BM4454 after 18 to 24 hrs by broth microdilution method", "assay_type": "functional"}, "Pseudomonas aeruginosa [6]": {"tested_on": "Pseudomonas aeruginosa", "assay": "Antibacterial activity against Pseudomonas aeruginosa PAO(MV) after 18 to 24 hrs by broth microdilution method", "assay_type": "functional"}, "Klebsiella pneumoniae [7]": {"tested_on": "Klebsiella pneumoniae", "assay": "Antibacterial activity against Klebsiella pneumoniae 1161486 after 18 to 24 hrs by broth microdilution method", "assay_type": "functional"}, "Escherichia coli [8]": {"tested_on": "Escherichia coli", "assay": "Antibacterial activity against Escherichia coli 7623 after 18 to 24 hrs by broth microdilution method", "assay_type": "functional"}, "Haemophilus influenzae [9]": {"tested_on": "Haemophilus influenzae", "assay": "Antibacterial activity against Haemophilus influenzae H128 after 18 to 24 hrs by broth microdilution method", "assay_type": "functional"}, "Streptococcus pyogenes": {"tested_on": "Streptococcus pyogenes", "assay": "Antibacterial activity against Streptococcus pyogenes 1307006P after 18 to 24 hrs by broth microdilution method", "assay_type": "functional"}, "Streptococcus pneumoniae": {"tested_on": "Streptococcus pneumoniae", "assay": "Antibacterial activity against Streptococcus pneumoniae 1629 after 18 to 24 hrs by broth microdilution method", "assay_type": "functional"}, "Staphylococcus aureus [10]": {"tested_on": "Staphylococcus aureus", "assay": "Antibacterial activity against Staphylococcus aureus Oxford after 18 to 24 hrs by broth microdilution method", "assay_type": "functional"}, "DNA ligase [11]": {"molecular_target": "T1, DNA ligase (Staphylococcus aureus, UniProt Q9AIU7)", "T1 sequence (Q9AIU7 whole entry)": "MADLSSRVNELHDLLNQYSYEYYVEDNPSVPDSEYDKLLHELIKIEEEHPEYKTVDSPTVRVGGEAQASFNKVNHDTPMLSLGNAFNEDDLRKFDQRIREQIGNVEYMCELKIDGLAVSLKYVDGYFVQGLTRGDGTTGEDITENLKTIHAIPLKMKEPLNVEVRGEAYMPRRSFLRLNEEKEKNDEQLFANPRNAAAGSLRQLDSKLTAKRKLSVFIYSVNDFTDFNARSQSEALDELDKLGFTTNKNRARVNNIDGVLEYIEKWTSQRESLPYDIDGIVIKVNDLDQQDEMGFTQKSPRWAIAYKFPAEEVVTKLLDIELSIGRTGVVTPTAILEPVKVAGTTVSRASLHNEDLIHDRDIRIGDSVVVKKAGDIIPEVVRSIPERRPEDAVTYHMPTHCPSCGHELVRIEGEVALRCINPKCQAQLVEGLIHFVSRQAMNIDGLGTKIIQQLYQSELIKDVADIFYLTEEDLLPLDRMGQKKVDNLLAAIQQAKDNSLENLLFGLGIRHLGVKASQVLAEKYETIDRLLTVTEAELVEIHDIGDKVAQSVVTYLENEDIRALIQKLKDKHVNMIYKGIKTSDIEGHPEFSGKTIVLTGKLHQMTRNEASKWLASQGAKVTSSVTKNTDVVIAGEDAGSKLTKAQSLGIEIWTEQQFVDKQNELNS", "assay": "Binding affinity to C-terminal 6xHis-tagged Staphylococcus aureus DNA ligase (1 to 312) expressed in Escherichia coli BL21 (DE3) by ITC assay"}, "DNA ligase [12]": {"molecular_target": "T1, DNA ligase", "assay": "Inhibition of C-terminal 6xHis-tagged full length recombinant Staphylococcus aureus DNA ligase (1 to 312) expressed in Escherichia coli BL21 (DE3) using oligonucleotide as substrate after 10 mins by TR-FRET assay"}, "[13]": {"assay": "Solubility of the compound", "assay_type": "physicochemical"}, "L5178Y": {"tested_on": "L5178Y", "assay": "Cytotoxicity against TK +/- expressing mouse L5178Y cells", "assay_type": "cell-based", "how_it_was_run": "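Mouse lymphoma cell line (described as lung lymphoma) used for general cytotoxicity, tested up to a highest concentration of 100 μM.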"}, "[14]": {"assay": "Inhibition of Escherichia coli LigA"}, "Escherichia coli [15]": {"tested_on": "Escherichia coli", "assay": "Antibacterial activity against TolC deficient Escherichia coli TOP10 expressing LigA R518H mutant by broth microdilution method", "assay_type": "functional"}, "Escherichia coli [16]": {"tested_on": "Escherichia coli", "assay": "Antibacterial activity against TolC deficient Escherichia coli TOP10 expressing LigA R150S mutant by broth microdilution method", "assay_type": "functional"}, "Escherichia coli [17]": {"tested_on": "Escherichia coli", "assay": "Antibacterial activity against TolC deficient Escherichia coli TOP10 expressing LigA G180E mutant by broth microdilution method", "assay_type": "functional"}, "Escherichia coli [18]": {"tested_on": "Escherichia coli", "assay": "Antibacterial activity against TolC deficient Escherichia coli TOP10 by broth microdilution method", "assay_type": "functional"}, "Staphylococcus aureus [19]": {"tested_on": "Staphylococcus aureus", "assay": "Antibacterial activity against Staphylococcus aureus RN4220 expressing pYH4-YerG/LigA by broth microdilution method in presence of anhydrotetracycline", "assay_type": "functional"}, "Staphylococcus aureus [20]": {"tested_on": "Staphylococcus aureus", "assay": "Antibacterial activity against Staphylococcus aureus RN4220 expressing pYH4-YerG/LigA by broth microdilution method in absence of anhydrotetracycline", "assay_type": "functional"}, "Staphylococcus aureus [21]": {"tested_on": "Staphylococcus aureus", "assay": "Antibacterial activity against Staphylococcus aureus RN4220 expressing pYH4 by broth microdilution method in presence of anhydrotetracycline", "assay_type": "functional"}, "Staphylococcus aureus [22]": {"tested_on": "Staphylococcus aureus", "assay": "Antibacterial activity against Staphylococcus aureus RN4220 expressing pYH4 by broth microdilution method in absence of anhydrotetracycline", "assay_type": "functional"}, "Acinetobacter baumannii [23]": {"tested_on": "Acinetobacter baumannii", "assay": "Antibacterial activity against Acinetobacter baumannii BM4652 expressing efflux transporter mutant after 18 to 24 hrs by broth microdilution method"}}}
{"compound": "Nc1nc(OCC2CCC2)nc2c1ncn2[C@@H]1O[C@H](CF)[C@@H](O)[C@H]1O", "values": [{"measurement": "MIC", "setting": "Pseudomonas aeruginosa [1]", "result": 64, "unit": "µg/mL"}, {"measurement": "MIC", "setting": "Klebsiella pneumoniae [2]", "result": 8, "unit": "µg/mL"}, {"measurement": "MIC", "setting": "Escherichia coli [3]", "result": 8, "unit": "µg/mL"}, {"measurement": "MIC", "setting": "Haemophilus influenzae [4]", "result": 2, "unit": "µg/mL"}, {"measurement": "MIC", "setting": "Acinetobacter baumannii [5]", "result": "> 128", "unit": "µg/mL"}, {"measurement": "MIC", "setting": "Pseudomonas aeruginosa [6]", "result": "> 128", "unit": "µg/mL"}, {"measurement": "MIC", "setting": "Klebsiella pneumoniae [7]", "result": "> 128", "unit": "µg/mL"}, {"measurement": "MIC", "setting": "Escherichia coli [8]", "result": "> 128", "unit": "µg/mL"}, {"measurement": "MIC", "setting": "Haemophilus influenzae [9]", "result": 16, "unit": "µg/mL"}, {"measurement": "MIC", "setting": "Streptococcus pyogenes", "result": 8, "unit": "µg/mL"}, {"measurement": "MIC", "setting": "Streptococcus pneumoniae", "result": 2, "unit": "µg/mL"}, {"measurement": "MIC", "setting": "Staphylococcus aureus [10]", "result": 8, "unit": "µg/mL"}]}
{"compound": "Clc1cncc(-c2nnc[nH]2)n1", "values": [{"measurement": "Kd", "setting": "DNA ligase [11]", "result": 38, "unit": "µM"}]}
{"compound": "Clc1cccc(-c2nc[nH]n2)n1", "values": [{"measurement": "Kd", "setting": "DNA ligase [11]", "result": 10, "unit": "µM"}, {"measurement": "IC50", "setting": "DNA ligase [12]", "result": 17, "unit": "µM"}]}
{"compound": "c1ccc(-c2nnc[nH]2)nc1", "values": [{"measurement": "IC50", "setting": "DNA ligase [12]", "result": 300, "unit": "µM"}]}
{"compound": "COc1cccc(-c2nnc[nH]2)n1", "values": [{"measurement": "IC50", "setting": "DNA ligase [12]", "result": 130, "unit": "µM"}]}
{"compound": "Cc1cccc(-c2nnc[nH]2)n1", "values": [{"measurement": "IC50", "setting": "DNA ligase [12]", "result": 140, "unit": "µM"}]}
{"compound": "c1cc(-c2nnc[nH]2)nc(C2CCC2)c1", "values": [{"measurement": "IC50", "setting": "DNA ligase [12]", "result": 53, "unit": "µM"}]}
{"compound": "CC(F)(F)c1cccc(-c2nnc[nH]2)n1", "values": [{"measurement": "IC50", "setting": "DNA ligase [12]", "result": 21, "unit": "µM"}]}
{"compound": "FC(F)(F)c1cccc(-c2nc[nH]n2)n1", "values": [{"measurement": "IC50", "setting": "DNA ligase [12]", "result": 16, "unit": "µM"}]}
{"compound": "FC(F)(F)c1cccc(-c2n[nH]c3cnccc23)n1", "values": [{"measurement": "IC50", "setting": "DNA ligase [12]", "result": 0.22, "unit": "µM"}, {"measurement": "solubility", "setting": "[13]", "result": 12, "unit": "µg/mL"}]}
{"compound": "OCCNc1cc(-c2n[nH]c3cnccc23)nc(C(F)(F)F)c1", "values": [{"measurement": "IC50", "setting": "L5178Y", "result": 16, "unit": "µg/mL"}, {"measurement": "MIC", "setting": "Pseudomonas aeruginosa [1]", "result": "> 128", "unit": "µg/mL"}, {"measurement": "MIC", "setting": "Klebsiella pneumoniae [2]", "result": "> 128", "unit": "µg/mL"}, {"measurement": "MIC", "setting": "Escherichia coli [3]", "result": 128, "unit": "µg/mL"}, {"measurement": "MIC", "setting": "Haemophilus influenzae [4]", "result": 8, "unit": "µg/mL"}, {"measurement": "MIC", "setting": "Acinetobacter baumannii [5]", "result": "> 128", "unit": "µg/mL"}, {"measurement": "MIC", "setting": "Pseudomonas aeruginosa [6]", "result": "> 128", "unit": "µg/mL"}, {"measurement": "MIC", "setting": "Klebsiella pneumoniae [7]", "result": "> 128", "unit": "µg/mL"}, {"measurement": "MIC", "setting": "Escherichia coli [8]", "result": "> 128", "unit": "µg/mL"}, {"measurement": "MIC", "setting": "Haemophilus influenzae [9]", "result": 128, "unit": "µg/mL"}, {"measurement": "MIC", "setting": "Streptococcus pyogenes", "result": 128, "unit": "µg/mL"}, {"measurement": "MIC", "setting": "Streptococcus pneumoniae", "result": 64, "unit": "µg/mL"}, {"measurement": "MIC", "setting": "Staphylococcus aureus [10]", "result": 8, "unit": "µg/mL"}, {"measurement": "IC50", "setting": "DNA ligase [12]", "result": 0.23, "unit": "µM"}, {"measurement": "solubility", "setting": "[13]", "result": 113, "unit": "µg/mL"}]}
{"compound": "OCCNc1cc(C(F)(F)F)nc(-c2n[nH]c3cnccc23)n1", "values": [{"measurement": "IC50", "setting": "[14]", "result": 0.097, "unit": "µM"}, {"measurement": "MIC", "setting": "Escherichia coli [15]", "result": 64, "unit": "µg/mL"}, {"measurement": "MIC", "setting": "Escherichia coli [16]", "result": 64, "unit": "µg/mL"}, {"measurement": "MIC", "setting": "Escherichia coli [17]", "result": 64, "unit": "µg/mL"}, {"measurement": "MIC", "setting": "Escherichia coli [18]", "result": 8, "unit": "µg/mL"}, {"measurement": "MIC", "setting": "Staphylococcus aureus [19]", "result": 128, "unit": "µg/mL"}, {"measurement": "MIC", "setting": "Staphylococcus aureus [20]", "result": 16, "unit": "µg/mL"}, {"measurement": "MIC", "setting": "Staphylococcus aureus [21]", "result": 8, "unit": "µg/mL"}, {"measurement": "MIC", "setting": "Staphylococcus aureus [22]", "result": 8, "unit": "µg/mL"}, {"measurement": "IC50", "setting": "L5178Y", "result": "> 36", "unit": "µg/mL"}, {"measurement": "MIC", "setting": "Pseudomonas aeruginosa [1]", "result": 32, "unit": "µg/mL"}, {"measurement": "MIC", "setting": "Klebsiella pneumoniae [2]", "result": 32, "unit": "µg/mL"}, {"measurement": "MIC", "setting": "Escherichia coli [3]", "result": 16, "unit": "µg/mL"}, {"measurement": "MIC", "setting": "Haemophilus influenzae [4]", "result": 1, "unit": "µg/mL"}, {"measurement": "MIC", "setting": "Acinetobacter baumannii [5]", "result": "> 128", "unit": "µg/mL"}, {"measurement": "MIC", "setting": "Pseudomonas aeruginosa [6]", "result": "> 128", "unit": "µg/mL"}, {"measurement": "MIC", "setting": "Klebsiella pneumoniae [7]", "result": "> 128", "unit": "µg/mL"}, {"measurement": "MIC", "setting": "Escherichia coli [8]", "result": "> 128", "unit": "µg/mL"}, {"measurement": "MIC", "setting": "Haemophilus influenzae [9]", "result": 16, "unit": "µg/mL"}, {"measurement": "MIC", "setting": "Streptococcus pyogenes", "result": 8, "unit": "µg/mL"}, {"measurement": "MIC", "setting": "Streptococcus pneumoniae", "result": 2, "unit": "µg/mL"}, {"measurement": "MIC", "setting": "Staphylococcus aureus [10]", "result": 4, "unit": "µg/mL"}, {"measurement": "Kd", "setting": "DNA ligase [11]", "result": 0.025, "unit": "µM"}, {"measurement": "IC50", "setting": "DNA ligase [12]", "result": 0.015, "unit": "µM"}, {"measurement": "MIC", "setting": "Acinetobacter baumannii [23]", "result": 32, "unit": "µg/mL"}]}
